Source: ChEMBL document CHEMBL4665637, “Inhibition of diverse opportunistic viruses by structurally optimized retrograde trafficking inhibitors” (Bioorg Med Chem, 2019)
Active and inactive are the calls of the source. The calls are words filed in the database; no cut-off is given here.

Experiments:
[1] = system: Vero; test: Cytotoxicity in African green monkey VERO cells assessed as cell viability at 100 nM incubated for 96 hrs by CellTiter-Glo Luminescent assay; format: cell-based; conditions: chlorocebus sabaeus, 0.1 µM
Outline: (§1)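 Cells in 96-well plates exposed to DMSO or compound at 100 nM or 10 µM for 96 h. Medium then replaced with fresh medium. XTT read as absorbance after 2 h at 37°C with activating reagent; CellTiter-Glo (ATP) read as luminescence. Average of three independent experiments.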

[2] = Cytotoxicity in mouse BALB/3T3 clone A31 cells assessed as cell viability at 10 uM incubated for 96 hrs by CellTiter-Glo Luminescent assay; format: cell-based; conditions: balb/3t3 clone a31, 96 h; outline: as §1
[3] = system: NHDF; test: Cytotoxicity in human NHDF cells assessed as cell viability at 100 nM incubated for 96 hrs by XTT Assay; format: cell-based; conditions: 0.1 µM; outline: as §1
[4] = system: ARPE-19; test: Cytotoxicity in human ARPE-19 cells assessed as cell viability at 10 uM incubated for 96 hrs by XTT Assay; format: cell-based; conditions: arpe-19, 96 h; outline: as §1
[5] = system: Human betaherpesvirus 5; test: Antiviral activity against HCMV infected in human ARPE-19 cells at 7.5 uM measured after 6 days post infection; format: functional, cell-based
Outline: (§2)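 ARPE-19 cells infected with GFP-expressing HCMV and treated with compound at 7.5 µM. Images taken 3 and 6 days post infection, and area of infection calculated from GFP signal. Average of 3 distinct experiments.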

[6] = system: BALB/3T3 clone A31; test: Antiviral activity against mouse polyomavirus A2 strain infected in BALB.3T3 clone A31 cells assessed as viral RNA at 100 nM measured after 24 hpi by RT-PCR analysis; format: functional, cell-based; conditions: Murine polyomavirus
Outline: (§3)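 A31 cells in 10% FBS DMEM infected with MuPyV A2 at MOI 1 for 1.5 h at 37°C. Cells washed twice, then exposed to compound (100 nM, 1.0 µM or 10 µM) for 24 h. Total RNA extracted and 2 µg converted to cDNA. LT mRNA measured by qPCR, normalized to TBP and to untreated cells. Two independent experiments, n=4 per condition, mean ± SD, 2-way ANOVA.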

[7] = system: NHDF; test: Cytotoxicity in human NHDF cells assessed as cell viability at 100 nM incubated for 96 hrs by CellTiter-Glo Luminescent assay; format: cell-based; conditions: 0.1 µM; outline: as §1
[8] = system: Vero; test: Cytotoxicity in African green monkey VERO cells assessed as cell viability at 100 nM incubated for 96 hrs by XTT Assay; format: cell-based; conditions: chlorocebus sabaeus, 0.1 µM; outline: as §1
[9] = system: ARPE-19; test: Cytotoxicity in human ARPE-19 cells assessed as cell viability at 10 uM incubated for 96 hrs by CellTiter-Glo Luminescent assay; format: cell-based; conditions: arpe-19, 96 h; outline: as §1
[10] = Cytotoxicity in mouse BALB/3T3 clone A31 cells assessed as cell viability at 100 nM incubated for 96 hrs by CellTiter-Glo Luminescent assay; format: cell-based; conditions: balb/3t3 clone a31, 96 h, 0.1 µM; outline: as §1
[11] = Cytotoxicity in mouse BALB/3T3 clone A31 cells assessed as cell viability at 100 nM incubated for 96 hrs by XTT Assay; format: cell-based; conditions: balb/3t3 clone a31, 96 h, 0.1 µM; outline: as §1
[12] = system: BALB/3T3 clone A31; test: Antiviral activity against mouse polyomavirus A2 strain infected in BALB.3T3 clone A31 cells assessed as viral RNA at 1 to 10 uM measured after 24 hpi by RT-PCR analysis; format: functional, cell-based; conditions: Murine polyomavirus; outline: as §3
[13] = system: NHDF; test: Cytotoxicity in human NHDF cells assessed as cell viability at 10 uM incubated for 96 hrs by CellTiter-Glo Luminescent assay; format: cell-based; outline: as §1
[14] = system: Vero; test: Cytotoxicity in African green monkey VERO cells assessed as cell viability at 10 uM incubated for 96 hrs by CellTiter-Glo Luminescent assay; format: cell-based; conditions: chlorocebus sabaeus, dose […]; outline: as §1
[15] = system: Human betaherpesvirus 5; test: Antiviral activity against HCMV TB40/E infected in human NHDF cells assessed as reduction in infectious virus titer compound added 2 hpi and measured after 96 hpi by inverted microscopic analysis; conditions: Human betaherpesvirus 5, TB40/E
[16] = Cytotoxicity in mouse BALB/3T3 clone A31 cells assessed as cell viability at 10 uM incubated for 96 hrs by XTT Assay; format: cell-based; conditions: balb/3t3 clone a31, 96 h; outline: as §1
[17] = system: Human betaherpesvirus 5; test: Antiviral activity against HCMV infected in human ARPE-19 cells at 7.5 uM measured after 3 days post infection; format: functional, cell-based; outline: as §2
[18] = system: Human betaherpesvirus 5; test: Antiviral activity against HCMV TB40/E infected in human assessed as reduction in infectious virus titer at 10 uM compound added 2 hpi and measured after 96 hpi by inverted microscopic analysis
[19] = system: NHDF; test: Cytotoxicity in human NHDF cells assessed as cell viability at 10 uM incubated for 96 hrs by XTT Assay; format: cell-based; outline: as §1
[20] = system: ARPE-19; test: Cytotoxicity in human ARPE-19 cells assessed as cell viability at 100 nM incubated for 96 hrs by XTT Assay; format: cell-based; conditions: arpe-19, 96 h, 0.1 µM; outline: as §1
[21] = system: Vero; test: Cytotoxicity in African green monkey VERO cells assessed as cell viability at 10 uM incubated for 96 hrs by XTT Assay; format: cell-based; conditions: chlorocebus sabaeus; outline: as §1
[22] = system: NHDF; test: Inhibition of retrograde transport in NHDF cells assessed as displacement of STX5 from golgi apparatus at 10 uM by immunofluorescence analysis; format: functional, cell-based; conditions: Homo sapiens
Outline: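 HDFs exposed to 10 µM compound or DMSO vehicle, fixed in 2% paraformaldehyde for 15 min at room temperature. Blocked in PBS with 10% human serum, 0.5% Tween-20 and 5% glycine, permeabilized with 0.1% Triton X-100. Stained for STX5 and for the Golgi marker p115, DAPI mounting, imaged by confocal microscopy.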

[23] = system: ARPE-19; test: Cytotoxicity in human ARPE-19 cells assessed as cell viability at 100 nM incubated for 96 hrs by CellTiter-Glo Luminescent assay; format: cell-based; conditions: arpe-19, 96 h, 0.1 µM; outline: as §1
[24] = system: BALB/3T3 clone A31; test: Antiviral activity against mouse polyomavirus A2 strain infected in BALB.3T3 clone A31 cells assessed as viral RNA at 100 nM to 10 uM measured after 24 hpi by RT-PCR analysis; format: functional, cell-based; conditions: Murine polyomavirus, dose microM 0.1-10; outline: as §3

| SMILES | Activity [1] | Activity [2] | Activity [3] | Activity [4] | Activity [5] | Activity [7] | Activity [8] | Activity [9] | Activity [10] | Activity [11] | Activity [13] | Activity [14] | IC50 [15] [nM] | Activity [16] | Activity [17] | Activity [18] | Activity [19] | Activity [20] | STX5 displacement from Golgi (active/inactive call) [22] | Activity [23] | further results |
| --- | --- | --- | --- | --- | --- | --- | --- | --- | --- | --- | --- | --- | --- | --- | --- | --- | --- | --- | --- | --- | --- |
| Cc1nc(-c2ccc(C3Nc4ccc(C#N)cc4C(=O)N3c3ccccc3)s2)cs1 (stereo not drawn) | Non-Toxic | Toxic | Non-Toxic | Toxic | Active | Non-Toxic | Non-Toxic | Toxic | Non-Toxic | Non-Toxic | Toxic | Toxic | 96.3 | Toxic | Active | Active | Toxic | Non-Toxic | Active | Non-Toxic | Activity [6]: inactive; Activity [12]: Active; Activity [21]: Toxic |
| Cc1nc(-c2ccc(C3N(C)c4ccc([N+](=O)[O-])cc4C(=O)N3c3ccccc3)s2)cs1 (stereo not drawn) | Non-Toxic | Toxic | Non-Toxic | Toxic | Active | Non-Toxic | Non-Toxic | Toxic | Non-Toxic | Non-Toxic | Toxic | Toxic | 21.3 | Toxic | Active | Active | Toxic | Non-Toxic | Active | Non-Toxic | Activity [24]: Active; Activity [21]: Toxic |
| Cc1nc(-c2ccc(C3N(C)c4ccc(C#N)cc4C(=O)N3c3ccccc3)s2)cs1 (stereo not drawn) | Non-Toxic | Toxic | Non-Toxic |  | Active | Non-Toxic | Non-Toxic | Toxic | Non-Toxic | Non-Toxic | Toxic | Toxic | 34.1 |  | Active | Active |  | Non-Toxic | Active | Non-Toxic | Activity [24]: Active |
| Cc1nc(-c2ccc(C3N(C)c4ccc(F)cc4C(=O)N3c3ccccc3)s2)cs1 (stereo not drawn) |  |  |  |  |  |  |  |  |  |  |  |  | 25 |  |  |  |  |  |  |  |  |
| Cc1nc(-c2ccc(C3Nc4ccc([N+](=O)[O-])cc4C(=O)N3c3ccccc3)s2)cs1 (stereo not drawn) | Non-Toxic | Toxic | Non-Toxic | Toxic | Active | Non-Toxic | Non-Toxic | Toxic | Non-Toxic | Non-Toxic | Toxic | Toxic | 90.5 | Toxic | Active | Active | Toxic | Non-Toxic | Active | Non-Toxic | Activity [6]: inactive; Activity [12]: Active; Activity [21]: Toxic |
| Cc1nc(-c2ccc(C3N(C)c4ccccc4C(=O)N3c3ccccc3)s2)cs1 (stereo not drawn) |  |  |  |  |  |  |  |  |  |  |  |  | 386 |  |  |  |  |  |  |  |  |
